Reference: ChEMBL document CHEMBL4706562, “Design, synthesis and evaluation of covalent inhibitors of DprE1 as antitubercular agents” (Eur J Med Chem, 2020)
pIC50: −log10 of the molar value. In brackets after ≈: the same amount, converted by molar mass. Activity calls are given as the source filed them. The rule behind the calls is not given here.

Key:
[1] = tested on: Mycobacterium tuberculosis; assay: Antimycobacterial activity against Mycobacterium tuberculosis H37Rv ATCC 25618 assessed as inhibition of visible bacterial growth by MABA assay; assay type: functional
Method in brief: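 Inoculum adjusted to 1.0 McFarland, diluted 1:20 in Middlebrook 7H9 with 10% OADC and 0.2% glycerol. Compounds taken from 1.0 mg/mL DMSO stocks and serially diluted two-fold. Microplate alamar blue read-out: blue to pink marks growth, colours recorded after 24 h. MIC taken as the lowest concentration giving no colour change. PBTZ169 served as positive control.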

[2] = Half life of the compound in PBS assessed as parent compound remaining by HPLC analysis; assay type: physicochemical
[3] = Reactivity of compound towards methyl thioglycolate in PBS measured after 48 hrs by LC/MS/MS; assay type: physicochemical; details: buffer
Method in brief: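 Test compound and methyl thioglycolate co-incubated at 37 °C in 50 mM PBS, pH 7.4. The reaction was followed by TLC, and aliquots were injected into LC-MS/MS at set intervals over 48 h. Electrospray positive-ion mass spectra detected MT adducts, and half-life was determined.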

[4] = target: T1, Decaprenylphosphoryl-beta-D-ribose oxidase (Mycobacterium tuberculosis (strain ATCC 25618 / H37Rv)) (UniProt P9WJF1); assay: Inhibition of Mycobacterium tuberculosis DprE1 expressed in Escherichia coli BL21 (DE3) cells assessed as formation of resorufin using FPR as substrate at 20 uM by Amplex Red hydrogen/peroxidase coupled assay; set-up: scale not given: the % may be the effect or the level left
T1 sequence (whole entry): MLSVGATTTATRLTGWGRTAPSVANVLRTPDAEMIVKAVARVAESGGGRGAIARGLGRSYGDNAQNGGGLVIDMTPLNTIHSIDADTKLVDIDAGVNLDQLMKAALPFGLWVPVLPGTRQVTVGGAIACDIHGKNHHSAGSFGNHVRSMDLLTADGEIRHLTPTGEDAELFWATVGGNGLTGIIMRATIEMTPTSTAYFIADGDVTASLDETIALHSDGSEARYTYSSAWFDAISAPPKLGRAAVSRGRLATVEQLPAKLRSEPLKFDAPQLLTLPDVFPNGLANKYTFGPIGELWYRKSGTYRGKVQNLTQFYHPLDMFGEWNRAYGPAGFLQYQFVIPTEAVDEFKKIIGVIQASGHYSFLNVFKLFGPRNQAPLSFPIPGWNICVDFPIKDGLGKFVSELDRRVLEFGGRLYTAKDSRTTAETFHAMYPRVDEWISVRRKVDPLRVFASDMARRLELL

[5] = target: T2, Decaprenylphosphoryl-beta-D-ribose oxidase (Mycobacterium tuberculosis (strain ATCC 25618 / H37Rv), UniProt P9WJF1); assay: Inhibition of Mycobacterium tuberculosis DprE1 expressed in Escherichia coli BL21 (DE3) cells assessed as formation of resorufin using FPR as substrate by Amplex Red hydrogen/peroxidase coupled assay
T2 sequence (P9WJF1 whole entry): T1 sequence (whole entry)

[6] = target: T1, Decaprenylphosphoryl-beta-D-ribose oxidase (Mycobacterium tuberculosis (strain ATCC 25618 / H37Rv)); assay: Inhibition of Mycobacterium tuberculosis H37Rv DprE1 assessed as increase in trehalose dimycolates at 100 x MIC incubated for 24 hrs using [14C]acetate by TLC based metabolic labelling assay relative to control
Method in brief: (§1)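 M. tuberculosis H37Rv cultures labelled with [14C]acetate for 24 h. […] Lipids extracted and resolved by TLC, with TDM/TMM compared to untreated control cells. BTZ043 and PBTZ169 served as control inhibitors.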

[7] = target: T1, Decaprenylphosphoryl-beta-D-ribose oxidase (Mycobacterium tuberculosis (strain ATCC 25618 / H37Rv)); assay: Inhibition of Mycobacterium tuberculosis H37Rv DprE1 assessed as increase in trehalose monomycolates at 100 x MIC incubated for 24 hrs using [14C]acetate by TLC based metabolic labelling assay relative to control; method in brief: as §1
[8] = target: T1, Decaprenylphosphoryl-beta-D-ribose oxidase (Mycobacterium tuberculosis (strain ATCC 25618 / H37Rv)); assay: Inhibition of Mycobacterium tuberculosis H37Rv DprE1 assessed as increase in trehalose dimycolates at 10 x MIC preincubated for 24 hrs using [14C]acetate by TLC based metabolic labelling assay relative to control; method in brief: as §1
[9] = target: T1, Decaprenylphosphoryl-beta-D-ribose oxidase (Mycobacterium tuberculosis (strain ATCC 25618 / H37Rv)); assay: Inhibition of Mycobacterium tuberculosis H37Rv DprE1 assessed as increase in trehalose monomycolates at 10 x MIC preincubated for 24 hrs using [14C]acetate by TLC based metabolic labelling assay relative to control; method in brief: as §1
[10] = target: T1, Decaprenylphosphoryl-beta-D-ribose oxidase (Mycobacterium tuberculosis (strain ATCC 25618 / H37Rv)); assay: Binding affinity to trypsin digested Mycobacterium tuberculosis DprE1 protein assessed as Cys387 adduct formation with 387-CVDFP-391 sequence at 300 uM by measuring retention time by LC/MS analysis
[11] = target: T1, Decaprenylphosphoryl-beta-D-ribose oxidase (Mycobacterium tuberculosis (strain ATCC 25618 / H37Rv)); assay: Covalent binding affinity to Mycobacterium tuberculosis DprE1 assessed as adduct formation by measuring 490 Da shift increase in molecular weight at 100 uM by Mass spectrometry analysis
[12] = target: T1, Decaprenylphosphoryl-beta-D-ribose oxidase (Mycobacterium tuberculosis (strain ATCC 25618 / H37Rv)); assay: Covalent binding affinity to Mycobacterium tuberculosis DprE1 assessed as adduct formation by measuring 460 Da shift increase in molecular weight at 100 uM by Mass spectrometry analysis
[13] = target: T1, Decaprenylphosphoryl-beta-D-ribose oxidase (Mycobacterium tuberculosis (strain ATCC 25618 / H37Rv)); assay: Binding affinity to trypsin digested Mycobacterium tuberculosis DprE1 protein assessed as Cys387 adduct formation with 385-NICVDFPIL-393 sequence at 300 uM by measuring retention time by LC/MS analysis

Compound	MIC [1] [µM]	half-life [2] [h]	Activity [3]	pIC50 [5]	Activity [6]	Activity [7]	further results
N#C/C=C/c1cc(C(F)(F)F)cc2c(=O)nc(N3CCN(CC4CCCCC4)CC3)sc12	> 20	0.2	Active				Activity [4]: < 70%
CN(C)C(=O)/C=C/c1cc(C(F)(F)F)cc2c(=O)nc(N3CCN(CC4CCCCC4)CC3)sc12	> 20	> 48	Active	5.90			
COC(=O)C#Cc1cc(C(F)(F)F)cc2c(=O)nc(N3CCN(CC4CCCCC4)CC3)sc12	10 (≈ 4.94 µg/mL)	1.2	Active	6.85	inactive	inactive	Activity [8]: Active; Activity [9]: Active
O=c1nc(N2CCN(CC3CCCCC3)CC2)sc2c(Br)cc(C(F)(F)F)cc12	0.16 (≈ 0.0785 µg/mL)			5.74			Activity [8]: Active; Activity [9]: Active
NC(=O)CCc1cc(C(F)(F)F)cc2c(=O)nc(N3CCN(CC4CCCCC4)CC3)sc12	> 9			4.78			
O=c1nc(N2CCN(CC3CCCCC3)CC2)sc2nc(Cl)ncc12	> 20	4	Active	< 4.70			
O=c1nc(N2CCN(CC3CCCCC3)CC2)sc2c(I)cc(C(F)(F)F)cc12	0.63 (≈ 0.339 µg/mL)			5.63			
N#CCCc1cc(C(F)(F)F)cc2c(=O)nc(N3CCN(CC4CCCCC4)CC3)sc12	> 9			4.88			
COC(=O)CCc1cc(C(F)(F)F)cc2c(=O)nc(N3CCN(CC4CCCCC4)CC3)sc12	> 9			5.27			
O=c1nc(N2CCN(CC3CCCCC3)CC2)sc2c(/C=C/c3ccccn3)cc(C(F)(F)F)cc12	> 20						Activity [4]: < 70%
COC(=O)/C=C/c1cc(C(F)(F)F)cc2c(=O)nc(N3CCN(CC4CCCCC4)CC3)sc12	> 20	1	Active	5.91	inactive	inactive	Retention time [10]: 43.3 min; Activity [11]: Active; Activity [8]: Active; Activity [9]: Active
O=c1nc(N2CCN(CC3CCCCC3)CC2)sc2c([N+](=O)[O-])cc(C(F)(F)F)cc12 [MACOZINONE]					Active	Active	
O=c1nc(N2CCN(CC3CCCCC3)CC2)sc2c(Cl)cc(C(F)(F)F)cc12	0.03 (≈ 0.0134 µg/mL)			6.04			Activity [8]: Active; Activity [9]: Active
N#Cc1ncc2c(=O)nc(N3CCN(CC4CCCCC4)CC3)sc2n1	6.73 (≈ 2.49 µg/mL)			< 4.70			
NC(=O)/C=C/c1cc(C(F)(F)F)cc2c(=O)nc(N3CCN(CC4CCCCC4)CC3)sc12	20 (≈ 9.61 µg/mL)	10	Active	6.70	inactive	inactive	Activity [12]: Active; Retention time [13]: 29.3 min; Activity [8]: Active; Activity [9]: Active
N#Cc1cc(C(F)(F)F)cc2c(=O)nc(N3CCN(CC4CCCCC4)CC3)sc12	0.16 (≈ 0.0698 µg/mL)	12	Active	5.77			
C[C@H]1COC2(CCN(c3nc(=O)c4cc(C(F)(F)F)cc([N+](=O)[O-])c4s3)CC2)O1					Active	Active	
CNC(=O)/C=C/c1cc(C(F)(F)F)cc2c(=O)nc(N3CCN(CC4CCCCC4)CC3)sc12	20 (≈ 9.89 µg/mL)			6.41	inactive	inactive	
N#Cc1ccc2c(=O)nc(N3CCN(CC4CCCCC4)CC3)sc2n1	> 12			5.11			
